Experiments:
[1] = target: Platelet-activating factor acetylhydrolase 2, cytoplasmic (Mus musculus) (UniProt Q8VDG7); assay: pPAFAH anti-target inhibition in intact cells, late-stage follow-up, selectivity assay for PAFAH2 inhibitor project, fluorescence, gel-based ABPP, murine mast cells, in situ (AID 504531); settings: gel-based ABPP FP-Rh, PAFAH2, at 0.01 µM, stronger effect = higher value
Procedure, shortened: (§1)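 Material: murine mast cells treated in situ, then soluble lysate fraction; benchmarks: high control DMSO-only treated cells, low control blank-gel background; schedule: cells 4 h 37 °C, probe 30 min 25 °C; also added: Rhodamine-tagged fluorophosphonate activity probe (FP-Rh), 2 µM final; detection: SDS-PAGE with in-gel fluorescence scanning, band integrated optical density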

[2] = target: Platelet-activating factor acetylhydrolase (Mus musculus) (UniProt Q60963); assay: as above; settings: gel-based ABPP FP-Rh, pPAFAH, at 0.01 µM, stronger effect = higher value
Chain of Platelet-activating factor acetylhydrolase (Mus musculus) (Q60963 whole entry, looked up): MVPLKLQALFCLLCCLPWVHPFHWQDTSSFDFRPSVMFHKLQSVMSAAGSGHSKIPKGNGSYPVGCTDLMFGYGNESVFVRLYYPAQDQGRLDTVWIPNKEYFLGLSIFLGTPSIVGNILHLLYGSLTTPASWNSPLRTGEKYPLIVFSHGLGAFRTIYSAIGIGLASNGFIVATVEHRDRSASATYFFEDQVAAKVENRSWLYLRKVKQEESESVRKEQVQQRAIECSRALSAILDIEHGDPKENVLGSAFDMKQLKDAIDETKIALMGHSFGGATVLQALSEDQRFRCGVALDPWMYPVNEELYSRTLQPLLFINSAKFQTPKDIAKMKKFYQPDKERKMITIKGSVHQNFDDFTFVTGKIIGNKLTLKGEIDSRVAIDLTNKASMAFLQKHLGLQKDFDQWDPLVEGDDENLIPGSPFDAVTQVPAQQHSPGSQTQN
Procedure, shortened: as §1

Chain of Platelet-activating factor acetylhydrolase 2, cytoplasmic (Mus musculus) (Q8VDG7 whole entry, looked up): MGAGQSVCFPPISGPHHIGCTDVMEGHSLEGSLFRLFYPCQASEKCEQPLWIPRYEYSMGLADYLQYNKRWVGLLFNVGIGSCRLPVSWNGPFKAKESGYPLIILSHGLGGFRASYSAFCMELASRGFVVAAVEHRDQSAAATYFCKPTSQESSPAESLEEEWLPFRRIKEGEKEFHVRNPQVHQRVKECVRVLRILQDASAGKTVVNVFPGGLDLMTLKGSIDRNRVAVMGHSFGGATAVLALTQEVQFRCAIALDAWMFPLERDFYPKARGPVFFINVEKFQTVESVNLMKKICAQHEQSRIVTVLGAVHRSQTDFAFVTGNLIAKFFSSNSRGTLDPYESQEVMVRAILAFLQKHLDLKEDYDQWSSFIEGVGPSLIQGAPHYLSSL

inhibition [1]: 100% | inhibition [2]: 0%
SMILES: O=C(N1CCCC1)n1ncc(-c2ccc(-c3ccccc3)cc2)n1

Source: PubChem BioAssay AID504531 (The Scripps Research Institute Molecular Screening Center, 2011)
